Results taken from ChEMBL document CHEMBL4513216, “Probing the Open Global Health Chemical Diversity Library for Multistage-Active Starting Points for Next-Generation Antimalarials” (ACS Infect Dis, 2020).

Assay: Toxicity liver stage against HepG2, at 10uM
Type: cell-based
Set-up: test concentration 10 uM, cell line HepG2-A16-CD81EGFP
Details: human, HepG2-A16-CD81EGFP cells; read-out: INHIBITION
Summary of the method: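 Uninfected HepG2-A16-CD81EGFP cells, 3 × 10^3 per well, 1536-well, plated on prespotted compound at 10 μM final, parasite-free screening media added to match infected plates; puromycin 10 μM positive, DMSO 0.5% negative; run in parallel with 48 h PbLuc assay at 37 °C, 5% CO2; viability by CellTiter-Glo luminescence, normalized to controls.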

Structure (SMILES)	cytotoxicity at 10 µM [%]
COc1ccc(CN2CC[C@H](c3nc4cccc(C(N)=O)c4[nH]3)C2)cc1	12.1
COc1ccc(Cl)cc1C(=O)NCC1CCN(C(=O)c2ccoc2)CC1	10.1
CS(=O)(=O)NCCn1ccc(-c2cccs2)n1	1.43
CC(C)C(=O)N1CCC2(CC1)[C@@H]1CN(C(=O)N(C)C)C[C@@H]1C(=O)N2C	1.76
O=C(C1CCCCC1)N1C[C@@H]2CCNC[C@@H]21	3.47
COc1ccc(C[C@H]2CN(C(=O)c3cscn3)CC[C@@H]2OC)cc1	7.71
O=C(C1CCOC1)N1CCC2(CCNCC2)C1 (configuration not stated)	7.62
N#CCC(=O)NCc1nnc2n1CCN(Cc1ccco1)C2	-139
O=C(c1ccco1)N1CCOCC2(C1)CN(c1ccccn1)C(=O)CO2 (configuration not stated)	3.16
CCCOc1cccc(C(=O)Oc2cc(=O)n3cccc(C)c3n2)c1	12.1
CC(C)CN1CCn2c(nc3cc(C(=O)NC(C)C)ccc32)C1	0.889
C=C/C=c1\c(=C/C)oc2c(NCc3ccccc3)nc(CC)nc12	10.4
CCc1cc(OC)c(OC)cc1C(=O)Nc1cccnc1	4.94
Cc1nn(C)c2c(N3CCSCC3)nc(C3CC3)nc12	7.29
COc1cc(NCc2ccc(Cl)cc2)c(-c2nn[nH]n2)cc1OC	10.1
CCNC(=O)[C@@H]1CN(Cc2ccccc2)C[C@H]1C(=O)c1ccc(F)cc1	3.38
O=C(Nc1ccc(F)cc1)N1CCC(CO)(Nc2ccccc2)CC1	2.94
O=C(NCCO)NC(c1ccccc1)c1ccc2c(c1)CCCO2 (configuration not stated)	2.73
O=C(Cc1ccn[nH]1)Nc1cncc(Br)c1O	-3.93
COCCN(C(=O)c1ccoc1C)c1ccc(C#N)cc1	-4.9
CC(C(=O)Nc1nccs1)N(C)Cc1cccc(C#N)c1 (configuration not stated)	1.88
CCOc1ccccc1CCC(=O)Nc1c(C)nn(C)c1C	-3.91
O=C1CCCN1CCN1CCC(c2ccn[nH]2)CC1	11.3

Structure (SMILES)	cytotoxicity at 10 µM [%]
CC(NC(=O)CN1CCN(c2cccc(Cl)c2)CC1)c1ccco1 (configuration not stated)	-11.1
Cc1nc2n(n1)CC(NCc1nnc(C(C)(C)C)o1)CC2 (configuration not stated)	-5.23
CCc1nc(C(=O)N2CCOCC2CC(=O)c2ccccc2)c[nH]1 (configuration not stated)	-0.613
Cn1ccc(CN2CCCC(CNS(C)(=O)=O)C2)cc1=O (configuration not stated)	9.31
CC(=O)NCCCSC1CCCN(c2ccccc2Cl)C1=O (configuration not stated)	-0.5
CCOc1cc(CNCC2CN(C3CC3)CCO2)ccc1OC (configuration not stated)	-5.95
O=C(CS(=O)(=O)Cc1nnnn1C1CC1)NCCc1ccccc1	2.92
CCN(CC)C(=O)C1CCN(C(=O)Nc2cccnc2OC)CC1	19
Cc1cc(C)c(S(=O)(=O)NCCC(=O)NCc2ccoc2)c(C)c1	4.05
COc1cc(C)nc(N2CCN(C(=O)CCc3ccco3)CC2)n1	7.92
CC(O)CN1CCN(C(=O)c2ccnc(N(C)C)c2)CC1 (configuration not stated)	4.37
CC(=O)N1CCCN(C(=O)CN(C)c2ccc(Cl)cn2)CC1	-7.64
CCCN1CCN(S(=O)(=O)c2ncn(C)c2Cl)CC1	9.97
O=C(c1ccc(O)c(Cl)c1)N1CCN(c2nccs2)CC1	-10.3
Cc1nn(C)c(C)c1CNCc1cccnc1N1CCOCC1	-138
CS(=O)(=O)Cc1ccc(C(=O)NCC2Cc3ccccc3O2)cc1 (configuration not stated)	6.6
COc1ccc(Nc2ncccc2C#N)cc1N1CCCC1=O	6.86
CC(C)C(C#N)N1CCN(Cc2nccn2CC(F)(F)F)CC1 (configuration not stated)	0.172
Cn1cc(N2CCCC(Oc3ccc(F)cc3Cl)C2=O)cn1 (configuration not stated)	-3.3
O=C(O)c1csc(S(=O)(=O)N2CCCc3cccc(OC(F)F)c32)c1	-13.5
O=C(NCCCC(=O)N1CCN(CC2CC2)c2ccccc21)C1CC1	-9.59
COc1ccc(C)c2c1N(C(=O)c1cnc3onc(C)c3c1)CCC2	-1.67
O=C(CN(CC(O)c1ccc(F)cc1)C1CC1)NC1CCOCC1 (configuration not stated)	0.0428

Structure (SMILES)	cytotoxicity at 10 µM [%]
CCS(=O)(=O)CCN(C)C(=O)NC(C)c1ccc(C)s1 (configuration not stated)	-9.02
N#Cc1cc(S(N)(=O)=O)ccc1NC1CCc2cc(Cl)ccc21 (configuration not stated)	29.1
Cc1ccc(NC(=O)N(CCO)CCO)c(OCc2ccccc2)c1	18.4
Cc1nnc(Cn2cc(I)cc(C)c2=O)o1	0.0894
CN1C(=O)CCN(C(=O)C2CCCCC2)c2ccccc21	20.8
COCCN1CCC(CNC(=O)C2(C#N)CCCCC2)CC1	-11.1
CS(=O)(=O)CCCNC1(c2cccc(Cl)c2)CCCC1	0.245
CC(C)N(C)CC(=O)N(C)Cc1nc(C(F)(F)F)cs1	-2.96
COC(=O)CCN1CCCC1c1ccccc1Cl (configuration not stated)	19.6
O=C(NCC1CC1)C1=NOC2(CCN(S(=O)(=O)Cc3ccccc3)C2)C1 (configuration not stated)	-2.1
O=C(c1ccc[nH]1)N1CCC2(CC1)CC(Oc1cccnc1)CO2 (configuration not stated)	-7.69
COC[C@@H]1CC[C@H]2[C@H](CCN2S(=O)(=O)c2cccc(C)c2)O1	3.29
Cc1c(C(C)NC2CCOCC2)cnn1-c1ccc(F)cc1F (configuration not stated)	-8.87
Cc1cc(C)c2nc(C)cc(C(=O)N3CC(O)CO3)c2c1 (configuration not stated)	16.5
CNS(=O)(=O)CCn1cc(-c2ccc(OC)c(OC)c2)nn1	1.9
Cc1nc[nH]c1CN1CCn2nc(CN3Cc4ccccc4C3)cc2C1	3.79
CCc1nccn1CCC(=O)N1CC[C@@H](c2sccc2C)[C@H](O)C1	-6.04
C/C=C(\C)CN1C[C@@H](NC(=O)c2ccc(O)c(Cl)c2)C[C@H]1C(=O)NCC	9.23
CCNC(=O)[C@@H]1C[C@H](NC(=O)c2cncnc2C)CN1Cc1ccsc1	2.12
Cc1cc(C(=O)NC2CCCCNC2=O)c(=O)[nH]c1C (configuration not stated)	-3.35
CCCc1nc(NC2(COC)CCCC2)c2cnn(C)c2n1	-1.43
CCn1cnc(NC(=O)N2CCCC(c3ccccc3)CC2)n1 (configuration not stated)	2.7
CC(C)(C)CN1CCCC(O)(CN2CCc3[nH]ncc3C2)C1=O (configuration not stated)	-5.14

Structure (SMILES)	cytotoxicity at 10 µM [%]
CN(C)CCNC(=O)c1ccc(OC2CCN(C3CCC3)CC2)c(Cl)c1	-5.89
COc1ccc(-n2c(SCC(=O)O)nnc2-c2cn[nH]c2)cc1	-4.59
CCc1cc(N[C@H](C(N)=O)[C@@H](C)CC)n2nccc2n1	2.99
CCN1CC(C(=O)N2CC(Oc3ccccc3Cl)C2)CC1=O (configuration not stated)	-2.83
CCn1ccc(CN(C)C(=O)CSc2nnc(N)s2)n1	3.45
OC1CCN(CCCNc2ncccn2)CC1	2.68
CN(C)c1nc2c(c(N3CCC(O)CC3)n1)CN(CC(C)(C)C)CC2	7.5
COc1cccc(CC2(C(=O)O)CCN(c3nccs3)CC2)c1	-9.59
Fc1ccc(C2(CNCC(F)F)CCOC2)cc1 (configuration not stated)	-152
CCN(CC)C(=O)C1CCCN(CC(=O)Nc2c(C)nn(CC)c2C)C1 (configuration not stated)	2.13
CCn1ccnc1C1CCCN(C(=O)c2sc(C)nc2C)C1 (configuration not stated)	1.24
Cc1nc(N2CCCC(C)C2)nc2cc(S(C)(=O)=O)ccc12 (configuration not stated)	-24.2
Cc1cc(C)c2c(N3CCC(O)(Cn4ccnc4)CC3)ncnc2n1	-3.28
CN(CC1COCCO1)c1ncnc2cc(F)ccc12 (configuration not stated)	0.613
Cc1nc(CCNC(=O)C2CC(=O)N(C(C)C)C2)sc1C (configuration not stated)	-14
COCCOC(=O)N1CCC(c2nccn2CC2CC2)CC1	-2.08
Cc1cccc(N2CCN(C(=O)C3CC4(CCNCC4)CN3)CC2)n1 (configuration not stated)	-4.27
O=C(Cc1n[nH]c(-c2cncc(Br)c2)n1)NCc1ccccn1	-1.39
Cn1cc(-c2ccnc(NCC3CC3)n2)cn1	-134
O=c1cc(C2CCNCC2)nc(CCCc2ccccc2)[nH]1	2.03
Cc1ccc(CN2CCN(CC3CC3)[C@@H]3CS(=O)(=O)C[C@@H]32)cc1C	25.4
COc1ccc(C2CC(=O)Nc3c2nc2n3CCCC2)cc1OC (configuration not stated)	-8.41
Cc1cc(C)nc(N2Cc3cnn(Cc4ccc(F)cc4)c3C2)n1	25.2

Structure (SMILES)	cytotoxicity at 10 µM [%]
Cc1nc(C)n(C2CCCN(C(=O)COc3cccc(C#N)c3)C2)n1 (configuration not stated)	1.08
Cc1cccc(-c2nc(C)nn2CC(=O)NC(C)C)c1	8.22
Cc1nc(CN2CCCC(NCc3csc(C(C)(C)C)n3)C2)no1 (configuration not stated)	0.238
CCOc1ncccc1NC(=O)N1CCCC(CNC(N)=O)C1 (configuration not stated)	-11.1
Cc1nccc(C(=O)N2CCCC2c2noc(C(C)C)n2)n1 (configuration not stated)	-16.4
c1cc(-c2nc(CN3CCc4c(ncn4C4CC4)C3)cs2)cs1	-4.25
c1cncc(-c2noc(CN3CCc4cncnc4C3)n2)c1	-3.39
Cc1nc(C2CCCN2CCCS(N)(=O)=O)no1 (configuration not stated)	-10.3
CCN(CC1CCOC1)C(=O)Nc1ccc(OC)nc1 (configuration not stated)	-4.2
OC(COCc1ccccc1Cl)CN1CC(n2cccn2)C1 (configuration not stated)	-7.7
CN1CCOC(CNCc2coc(-c3ccccc3)n2)C1 (configuration not stated)	-5.1
Cc1cnn(CC2CCCN2C(=O)CCc2nc3ccccc3[nH]2)c1 (configuration not stated)	-12.9
CC(O)CNC(=O)NCc1cccnc1OC1CCCC1 (configuration not stated)	2.29
Cc1nn(C)c(N(C)C)c1CNCc1ccccc1Cn1cncn1	3.85
O=C(C1CCC1)N1CCC2(CCCN2CC2CC2)CC1	-2.45
CN1CCOCC12CCN(C(=O)C1CCC1)CC2	0.64
Cc1ccc2c(c1)C(NC(=O)N(C)C)CC21CCN(CC2CC2)CC1 (configuration not stated)	4.44
Cc1cccc(N2CCc3ncc(CNS(C)(=O)=O)n3CC2)n1	8.39
CCN(C)c1ncnc2c1CCN(Cc1ccc(F)cc1)CC2	3.1
O=c1cc(Cn2cncn2)nc2n1CCCN(Cc1ccc(F)cc1)C2	4.43
